Reference: ChEMBL document CHEMBL1132282, “Discovery of novel non-peptide CCR1 receptor antagonists” (J Med Chem, 1999)

Legend:
[1] = target: T1, C-C chemokine receptor type 1 (Homo sapiens) (UniProt P32246); experiment: Inhibition of [125I]-MIP-1 alpha binding to recombinant human C-C chemokine receptor type 1 expressed in HEK293 cells at 10 uM concentration; type: cell-based
T1 sequence (whole entry): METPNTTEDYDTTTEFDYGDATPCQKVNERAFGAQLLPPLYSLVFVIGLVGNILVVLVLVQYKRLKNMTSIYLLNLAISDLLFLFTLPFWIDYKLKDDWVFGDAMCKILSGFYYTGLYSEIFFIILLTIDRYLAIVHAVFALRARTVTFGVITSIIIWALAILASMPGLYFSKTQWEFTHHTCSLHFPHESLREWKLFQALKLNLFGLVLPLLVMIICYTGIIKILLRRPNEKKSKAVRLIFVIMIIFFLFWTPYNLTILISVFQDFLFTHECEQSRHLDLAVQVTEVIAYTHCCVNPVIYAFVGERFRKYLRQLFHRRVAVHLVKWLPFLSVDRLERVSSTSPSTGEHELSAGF

[2] = target: T1, C-C chemokine receptor type 1 (Homo sapiens); experiment: Inhibition of [125I]-MIP-1 alpha binding to recombinant human C-C chemokine receptor type 1 expressed in HEK293 cells at 3 uM concentration; type: cell-based
[3] = target: T2, C-C chemokine receptor type 1 (Homo sapiens, UniProt P32246); experiment: Inhibition of MIP-1-alpha-induced intracellular calcium mobilization in HEK293 cells expressing human CCR1 receptor; type: functional, cell-based
T2 sequence (P32246 whole entry): T1 sequence (whole entry)
Procedure, shortened: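 HEK-293 cells overexpressing human CCR1 plated at 80 000 cells/well on poly-D-lysine, cultured one day, loaded with 4 μM Fluo-3 for 1 h at 37 °C in HBSS/Hepes with probenecid, then washed. Compound pretreatment 10 min at 37 °C, then 30 nM MIP-1α stimulation. FLIPR fluorescence read over 3 min at 37 °C. Six-concentration dose curves give IC50.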

[4] = target: T2, C-C chemokine receptor type 1; experiment: Inhibition of [125I]-MIP-1 alpha binding to recombinant human C-C chemokine receptor type 1 expressed in HEK293 cells; type: cell-based

N#CC(CCCN1CCC(O)(c2ccc(Cl)cc2)CC1)c1cccc2ccccc12 (centres undefined)
inhibition [1]: 51%

N#CC(CCCN1CCCC(O)(c2ccc(F)cc2)C1)(c1ccccc1)c1ccccc1 (centres undefined)
inhibition [1]: 0%

N#CC(CCCN1CCC(O)(c2ccc(N)cc2)CC1)(c1ccccc1)c1ccccc1
inhibition [1]: 33%

COC(=O)C1(c2ccccc2)CCN(CCCC2(C#N)c3ccccc3Cc3ccccc32)CC1
inhibition [1]: 62%

N#CC(CCCN1CCC(O)(c2ccc(Cl)cc2)CC1)c1ccccc1C(F)(F)F (centres undefined)
inhibition [1]: 25%

N#CC1(CCCN2CCC(C(=O)O)(c3ccccc3)CC2)c2ccccc2Cc2ccccc21
inhibition [1]: 15%

N#CC1(CCCN2CCC(c3ccccc3)CC2)c2ccccc2CSc2ccccc21 (centres undefined)
inhibition [2]: 19%

CC(=O)C1(c2ccccc2)CCN(CCCC2(C#N)c3ccccc3CSc3ccccc32)CC1 (centres undefined)
inhibition [2]: 0%

N#CC1(c2ccccc2)CCN(CCCC2(C#N)c3ccccc3CSc3ccccc32)CC1 (centres undefined)
inhibition [2]: 0%

N#CC(CCCN1CCC(O)(c2ccc(Cl)cc2)CC1)c1ccccc1OCc1ccccc1 (centres undefined)
inhibition [1]: 46%

N#CC(CCCN1CCC(O)(c2ccc(F)cc2)C1)(c1ccccc1)c1ccccc1 (centres undefined)
inhibition [1]: 22%

N#CC(CCCN1CCC(O)(c2ccc(Cl)cc2)CC1)c1cccs1 (centres undefined)
IC50 [3]: 8400 nM
Ki [4]: 128 nM

N#CC1(CCCN2CCC(O)(c3ccc(Cl)cc3)CC2)c2ccccc2C=Cc2ccccc21
IC50 [3]: 5300 nM
Ki [4]: 56 nM

N#CC1(CCCN2CCC(O)(c3ccc(Cl)cc3)CC2)c2ccccc2COc2ccccc21 (centres undefined)
IC50 [3]: 7700 nM
Ki [4]: 34 nM

N#CC(CCCN1CCC(O)(c2ccc(-c3ccccc3)cc2)CC1)(c1ccccc1)c1ccccc1
inhibition [1]: 30%

N#CCC(C#N)(CCCN1CCC(O)(c2ccc(Cl)cc2)CC1)c1ccccc1 (centres undefined)
IC50 [3]: 3200 nM
Ki [4]: 125 nM

N#CC(CCCN1CCC(O)(c2ccc(Cl)cc2)CC1)c1cccc(OCc2ccccc2)c1 (centres undefined)
inhibition [1]: 0%

N#CC(CCCN1CCC(O)(c2ccc(Cl)cc2)CC1)(c1ccccc1)c1ccccc1 [BERLEX COMPOUND]
IC50 [3]: 2500 nM
Ki [4]: 52 nM

N#CC1(CCCN2CCC(C(O)(c3ccccc3)c3ccccc3)CC2)c2ccccc2CSc2ccccc21 (centres undefined)
inhibition [2]: 0%
